Experiments:
Nitric oxide synthase 3 = molecular target: T1, Nitric oxide synthase 3 (Homo sapiens, UniProt P29474); assay: Inhibition of human eNOS using L-arginine as substrate assessed as reduction in NO production in the presence of NADPH by NO-hemoglobin capture assay
T1 sequence (P29474 whole entry): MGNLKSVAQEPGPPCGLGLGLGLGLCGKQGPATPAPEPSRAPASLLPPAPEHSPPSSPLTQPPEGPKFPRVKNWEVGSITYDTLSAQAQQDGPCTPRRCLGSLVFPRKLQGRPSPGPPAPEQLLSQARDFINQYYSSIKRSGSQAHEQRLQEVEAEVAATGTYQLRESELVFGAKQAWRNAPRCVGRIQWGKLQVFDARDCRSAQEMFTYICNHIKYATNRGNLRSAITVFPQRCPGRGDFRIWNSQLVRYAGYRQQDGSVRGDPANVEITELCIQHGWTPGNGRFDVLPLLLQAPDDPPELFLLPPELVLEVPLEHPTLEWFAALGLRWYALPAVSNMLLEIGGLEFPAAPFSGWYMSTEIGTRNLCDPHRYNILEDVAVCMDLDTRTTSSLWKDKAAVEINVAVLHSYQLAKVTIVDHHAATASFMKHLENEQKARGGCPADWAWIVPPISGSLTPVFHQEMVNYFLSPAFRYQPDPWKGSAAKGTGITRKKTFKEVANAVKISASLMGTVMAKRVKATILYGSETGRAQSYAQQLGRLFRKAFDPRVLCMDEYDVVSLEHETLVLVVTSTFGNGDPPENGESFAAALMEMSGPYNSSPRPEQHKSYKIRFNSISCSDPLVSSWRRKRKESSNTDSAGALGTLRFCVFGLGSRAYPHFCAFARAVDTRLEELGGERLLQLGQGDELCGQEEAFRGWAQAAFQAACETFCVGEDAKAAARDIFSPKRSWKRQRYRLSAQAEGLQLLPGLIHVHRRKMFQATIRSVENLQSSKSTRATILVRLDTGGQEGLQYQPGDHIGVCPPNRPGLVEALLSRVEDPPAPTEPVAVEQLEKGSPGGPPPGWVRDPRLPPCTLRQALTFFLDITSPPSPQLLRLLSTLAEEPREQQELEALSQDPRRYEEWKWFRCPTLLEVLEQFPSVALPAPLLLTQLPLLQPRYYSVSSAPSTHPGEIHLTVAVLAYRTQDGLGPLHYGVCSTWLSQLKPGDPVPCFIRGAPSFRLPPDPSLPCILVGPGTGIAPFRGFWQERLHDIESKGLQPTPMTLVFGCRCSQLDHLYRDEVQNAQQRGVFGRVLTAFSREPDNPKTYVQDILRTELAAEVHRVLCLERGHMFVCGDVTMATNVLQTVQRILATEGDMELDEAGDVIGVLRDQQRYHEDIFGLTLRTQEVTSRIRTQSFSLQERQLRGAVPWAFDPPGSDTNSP
Outline: (§1)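 Ki was obtained from IC50 by the Cheng–Prusoff equation. […] Enzyme was purified human NOS isoform. Assay buffer was 100 mM HEPES, 10% glycerol, pH 7.4–7.5, and stock buffer was 100 mM HEPES, pH 7.4–7.5. Plate reader syringe lines were equilibrated with assay buffer before the run.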

[1] = Effective permeability of compound in PBS buffer at pH 7.4 at 200 uM incubated for 17 hrs by PAMPA-BBB assay; assay type: ADME; settings: read-out: Peff
[2] = molecular target: Nitric oxide synthase, inducible (Homo sapiens, UniProt P35228); assay: Inhibition of human iNOS using L-arginine as substrate assessed as reduction in NO production in the presence of NADPH by NO-hemoglobin capture assay; outline: as §1
Chain of Nitric oxide synthase, inducible (P35228 whole entry): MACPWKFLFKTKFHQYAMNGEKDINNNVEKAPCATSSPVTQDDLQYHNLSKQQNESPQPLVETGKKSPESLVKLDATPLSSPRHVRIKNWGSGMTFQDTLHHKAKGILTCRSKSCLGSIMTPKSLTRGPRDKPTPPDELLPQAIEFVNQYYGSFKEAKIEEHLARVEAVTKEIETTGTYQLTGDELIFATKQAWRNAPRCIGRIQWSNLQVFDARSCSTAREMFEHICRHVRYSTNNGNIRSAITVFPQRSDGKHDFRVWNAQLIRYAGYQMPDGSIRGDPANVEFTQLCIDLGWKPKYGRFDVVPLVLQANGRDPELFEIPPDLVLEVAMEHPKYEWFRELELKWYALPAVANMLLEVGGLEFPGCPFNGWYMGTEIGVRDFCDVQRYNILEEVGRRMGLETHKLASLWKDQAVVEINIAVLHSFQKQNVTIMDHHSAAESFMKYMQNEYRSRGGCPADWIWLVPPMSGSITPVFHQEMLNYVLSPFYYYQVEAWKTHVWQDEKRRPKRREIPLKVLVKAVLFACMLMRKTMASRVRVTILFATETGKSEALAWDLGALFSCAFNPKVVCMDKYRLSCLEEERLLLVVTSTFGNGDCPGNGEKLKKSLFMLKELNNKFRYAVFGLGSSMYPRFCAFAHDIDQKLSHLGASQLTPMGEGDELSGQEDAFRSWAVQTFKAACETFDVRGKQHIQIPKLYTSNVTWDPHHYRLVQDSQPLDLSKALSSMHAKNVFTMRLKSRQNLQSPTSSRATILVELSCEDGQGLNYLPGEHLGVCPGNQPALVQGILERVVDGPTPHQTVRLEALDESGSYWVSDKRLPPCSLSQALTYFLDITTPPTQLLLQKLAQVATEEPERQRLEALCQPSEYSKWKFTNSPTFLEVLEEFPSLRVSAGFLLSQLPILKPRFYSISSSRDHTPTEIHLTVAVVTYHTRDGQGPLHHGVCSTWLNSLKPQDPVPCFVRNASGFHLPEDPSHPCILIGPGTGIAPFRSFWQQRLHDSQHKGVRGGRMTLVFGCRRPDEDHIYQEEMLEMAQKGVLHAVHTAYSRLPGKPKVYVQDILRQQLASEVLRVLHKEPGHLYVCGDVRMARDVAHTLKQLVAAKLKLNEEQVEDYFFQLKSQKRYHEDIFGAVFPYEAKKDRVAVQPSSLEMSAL

Nitric oxide synthase 1 [3] = molecular target: Nitric oxide synthase 1 (Rattus norvegicus, UniProt P29476)
Chain of Nitric oxide synthase 1 (Rattus norvegicus, UniProt P29476) (P29476 whole entry): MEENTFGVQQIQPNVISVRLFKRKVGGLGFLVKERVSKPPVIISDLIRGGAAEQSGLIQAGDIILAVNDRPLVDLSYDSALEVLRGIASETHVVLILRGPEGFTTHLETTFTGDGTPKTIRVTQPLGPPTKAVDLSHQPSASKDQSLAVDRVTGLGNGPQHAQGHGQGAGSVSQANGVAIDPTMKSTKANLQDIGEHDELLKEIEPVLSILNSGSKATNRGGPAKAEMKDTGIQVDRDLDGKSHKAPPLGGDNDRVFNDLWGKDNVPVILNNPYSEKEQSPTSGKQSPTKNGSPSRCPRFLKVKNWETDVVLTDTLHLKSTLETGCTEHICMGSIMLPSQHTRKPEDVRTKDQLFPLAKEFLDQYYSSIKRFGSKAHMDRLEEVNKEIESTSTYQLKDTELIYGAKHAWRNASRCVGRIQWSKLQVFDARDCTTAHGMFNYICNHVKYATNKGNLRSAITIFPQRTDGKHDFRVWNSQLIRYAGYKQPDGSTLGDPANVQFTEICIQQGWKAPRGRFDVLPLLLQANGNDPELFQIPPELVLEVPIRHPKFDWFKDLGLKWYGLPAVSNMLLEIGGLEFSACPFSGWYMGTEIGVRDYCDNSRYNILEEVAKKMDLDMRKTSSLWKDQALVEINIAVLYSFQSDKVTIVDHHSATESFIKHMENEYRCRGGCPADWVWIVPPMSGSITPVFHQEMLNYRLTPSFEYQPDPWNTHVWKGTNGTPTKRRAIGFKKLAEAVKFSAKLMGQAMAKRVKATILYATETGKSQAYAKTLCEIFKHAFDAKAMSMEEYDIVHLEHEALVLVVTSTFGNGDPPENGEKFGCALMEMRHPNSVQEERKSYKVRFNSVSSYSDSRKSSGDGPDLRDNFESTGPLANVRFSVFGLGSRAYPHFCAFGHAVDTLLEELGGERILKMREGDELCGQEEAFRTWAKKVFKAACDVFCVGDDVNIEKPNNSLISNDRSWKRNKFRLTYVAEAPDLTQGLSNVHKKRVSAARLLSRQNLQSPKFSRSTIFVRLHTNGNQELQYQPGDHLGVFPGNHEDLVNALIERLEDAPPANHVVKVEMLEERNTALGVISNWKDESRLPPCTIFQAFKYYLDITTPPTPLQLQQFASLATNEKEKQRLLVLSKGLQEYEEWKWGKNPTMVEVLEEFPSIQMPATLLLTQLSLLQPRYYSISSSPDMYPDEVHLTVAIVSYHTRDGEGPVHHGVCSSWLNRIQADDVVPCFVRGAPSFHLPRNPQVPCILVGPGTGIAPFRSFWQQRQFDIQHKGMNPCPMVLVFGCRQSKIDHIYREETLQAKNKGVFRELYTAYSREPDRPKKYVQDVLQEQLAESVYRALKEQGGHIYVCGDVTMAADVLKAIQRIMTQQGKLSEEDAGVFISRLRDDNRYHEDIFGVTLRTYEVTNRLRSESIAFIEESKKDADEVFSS

Nitric oxide synthase 1 [4] = molecular target: Nitric oxide synthase 1 (Homo sapiens, UniProt P29475)
Chain of Nitric oxide synthase 1 (Homo sapiens, UniProt P29475) (P29475 whole entry): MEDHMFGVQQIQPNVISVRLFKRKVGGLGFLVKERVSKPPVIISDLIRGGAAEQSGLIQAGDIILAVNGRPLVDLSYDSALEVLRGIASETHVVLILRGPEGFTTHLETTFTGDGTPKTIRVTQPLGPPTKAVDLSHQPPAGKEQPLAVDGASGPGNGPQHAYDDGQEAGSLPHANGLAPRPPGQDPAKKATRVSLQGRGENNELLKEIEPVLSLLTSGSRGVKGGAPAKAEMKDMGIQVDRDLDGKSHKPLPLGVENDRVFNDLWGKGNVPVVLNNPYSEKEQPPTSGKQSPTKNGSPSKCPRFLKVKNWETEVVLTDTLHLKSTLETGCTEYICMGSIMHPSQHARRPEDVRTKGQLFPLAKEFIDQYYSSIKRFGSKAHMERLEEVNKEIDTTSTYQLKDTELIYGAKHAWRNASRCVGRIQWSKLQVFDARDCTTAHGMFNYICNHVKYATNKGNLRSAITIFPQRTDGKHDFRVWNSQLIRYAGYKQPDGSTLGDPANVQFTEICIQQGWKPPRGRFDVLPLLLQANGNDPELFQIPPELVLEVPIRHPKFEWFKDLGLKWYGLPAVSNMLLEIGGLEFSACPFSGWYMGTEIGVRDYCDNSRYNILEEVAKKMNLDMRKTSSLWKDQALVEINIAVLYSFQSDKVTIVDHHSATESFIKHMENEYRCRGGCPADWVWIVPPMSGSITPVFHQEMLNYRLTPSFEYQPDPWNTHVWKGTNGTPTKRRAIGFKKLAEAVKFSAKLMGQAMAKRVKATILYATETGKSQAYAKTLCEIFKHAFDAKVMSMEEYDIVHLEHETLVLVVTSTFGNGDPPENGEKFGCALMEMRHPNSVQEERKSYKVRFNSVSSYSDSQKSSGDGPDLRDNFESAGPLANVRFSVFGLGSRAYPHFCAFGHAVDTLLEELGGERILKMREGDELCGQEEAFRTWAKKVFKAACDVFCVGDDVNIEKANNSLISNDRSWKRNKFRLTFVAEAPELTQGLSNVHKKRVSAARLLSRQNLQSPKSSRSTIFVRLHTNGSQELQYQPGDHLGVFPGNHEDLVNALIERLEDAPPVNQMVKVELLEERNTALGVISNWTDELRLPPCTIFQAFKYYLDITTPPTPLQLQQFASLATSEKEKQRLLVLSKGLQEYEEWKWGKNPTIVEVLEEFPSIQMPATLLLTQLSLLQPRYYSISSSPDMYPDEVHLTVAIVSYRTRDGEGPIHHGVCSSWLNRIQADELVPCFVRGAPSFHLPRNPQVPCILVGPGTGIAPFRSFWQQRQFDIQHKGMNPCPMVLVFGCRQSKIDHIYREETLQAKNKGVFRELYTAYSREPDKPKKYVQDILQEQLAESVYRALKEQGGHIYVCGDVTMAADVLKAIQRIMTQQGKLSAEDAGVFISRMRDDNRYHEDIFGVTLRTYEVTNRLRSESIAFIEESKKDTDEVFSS

Compound	Ki (Nitric oxide synthase 3) [µM]	Papp at 17 h, 200 µM [1] [×10⁻⁶ cm/s]	Ki [2] [µM]	Ki (Nitric oxide synthase 1 [3]) [µM]	Ki (Nitric oxide synthase 1 [4]) [µM]
Cc1cc(N)nc(C#CCCN(C)C)c1	70.5	4.7	29.8	0.242	0.327
Cc1cc(N)nc(CCCCN(C)C)c1	7.35	2.3	7.67		
Cc1cc(N)nc(CCCN(C)C)c1	3.66	2			
CNCCCc1cc(C)cc(N)n1	1.47	0.96			
Cc1cc(N)nc(CCCN2CCN(C)CC2)c1	12.5	2.2		0.056	
Cc1cc(N)nc(CCCN2CC(F)(F)C2)c1	6.27	17.5	4.36	0.095	0.149

Next, values leading:

Ki (Nitric oxide synthase 3) [µM]	Papp at 17 h, 200 µM [1] [×10⁻⁶ cm/s]	Ki [2] [µM]	Ki (Nitric oxide synthase 1 [3]) [µM]	Ki (Nitric oxide synthase 1 [4]) [µM]	Compound
43.8	3.2				Cc1cc(N)nc(C#CCN2CCN(C)CC2)c1
1.92	4.7				CNCC#Cc1cc(C)cc(N)n1
18.6	17.3	6.48	0.046	0.048	Cc1cc(N)nc(CCCN2CCC(F)(F)CC2)c1
18.9	21.1	27.4	1.59	1.43	Cc1cc(N)nc(C#CCN2CCC(F)(F)CC2)c1
5.13	19.6	11.1	0.465	0.488	Cc1cc(N)nc(C#CCN2CC(F)(F)C2)c1

Source: ChEMBL document CHEMBL5113456, “2-Aminopyridines with a shortened amino sidechain as potent, selective, and highly permeable human neuronal nitric oxide synthase inhibitors” (Bioorg Med Chem, 2022)
